Measured values from ChEMBL document CHEMBL5150043, “Discovery of Anthranilic Acid Derivatives as Difluoromethylornithine Adjunct Agents That Inhibit Far Upstream Element Binding Protein 1 (FUBP1) Function” (J Med Chem, 2022).
Active and inactive are the calls of the source. The calls are words filed in the database; no cut-off is given here.

Assays:
CHO-K1 [1] = experiment: Cytotoxicity against chinese hamster CHO-K1 cells assessed as decrease in cell viability measured after 48 hrs by ATPlite assay; assay type: toxicity, cell-based, Cricetulus griseus; conditions: cho-k1, 48 h
Outline: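 CHO-K1 cells dosed alone in 384-well format in parallel with Assays 1 and 2; MTC taken as highest concentration giving ≥90% relative growth versus untreated control; typical error ±10% (n = 3).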

L3.6pl [2] = experiment: Cytotoxicity against human L3.6pl cells assessed as cell viability measured after 72 hrs by ATPlite assay; assay type: toxicity, cell-based
Outline: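 L3.6pl human pancreatic cancer cells in 96-well format were exposed to compound alone for 72 h. Growth was expressed relative to an untreated control. MTC is the highest concentration with relative growth still >90%. […] Data come from two or more experiments, each run in triplicate (n ≥ 6).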

[3] = Cytotoxicity against human L3.6pl cells assessed as inhibition of cell growth measured after 72 hrs by ATPlite assay; assay type: toxicity, cell-based
L3.6pl [4] = experiment: Inhibition of polyamine uptake in human L3.6pl cells assessed as inhibition of Ant44-induced toxicity by measuring cellular ATP content at MTC measured after 72 hrs in presence of Ant44 by ATPlite assay; assay type: functional
Outline: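 L3.6pl cells, Ant44 challenge over 72 h, compound dosed up to its MTC; ECx = percentage effect at the MTC on scale from Ant44-only (50% growth) to untreated (100%); average of ≥2 experiments in triplicate (n ≥ 6).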

[5] = Inhibition of spermidine uptake in human L3.6pl cells assessed as inhibition of cell growth by measuring cellular ATP content at MTC measured after 72 hrs in presence of DFMO and spermidine by ATPlite assay; assay type: functional
Outline: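 L3.6pl cells with DFMO and spermidine over 72 h, compound dosed up to its MTC; ECx = percentage effect at the MTC on scale between DFMO-only (50%) and DFMO + Spd (100%) controls; average of ≥2 experiments in triplicate (n ≥ 6).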

CHO-K1 [6] = experiment: Inhibition of spermidine uptake in chinese hamster CHO-K1 cells assessed as decrease in cell growth by measuring cellular ATP content measured after 48 hrs in presence of DFMO and spermidine by ATPlite assay; conditions: Cricetulus griseus, CHO-K1, 48 h
L3.6pl [7] = experiment: Decrease in intracellular polyamine level in human L3.6pl cells assessed as putrescine level at 60 uM incubated for 24 hrs by HPLC analysis; assay type: functional, cell-based
Outline: (§1)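 L3.6pl cells incubated 24 h at 37 °C with compound (60 μM) or 0.6% DMSO vehicle; native intracellular polyamines then measured; mean ± SD (n = 3).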

L3.6pl [8] = experiment: Decrease in intracellular polyamine level in human L3.6pl cells assessed as spermidine level at 60 uM incubated for 24 hrs by HPLC analysis; assay type: functional, cell-based; outline: as §1
[9] = Inhibition of spermidine uptake chinese hamster CHO-K1 cells assessed as decrease in cell growth by measuring cellular ATP content measured after 48 hrs in presence of DFMO and spermidine by ATPlite assay; assay type: functional, cell-based; conditions: Cricetulus griseus, CHO-K1, 48 h
L3.6pl [10] = experiment: Inhibition of FUBP1/DNA FUSE region interaction in human […] cells assessed as reduction in c-myc protein level at 20 to 60 uM incubated for 24 hrs by Western blot analysis; assay type: cell-based; conditions: dose 20-60 µM
Outline: (§2)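 Western blot of L3.6pl cells after 24 h compound treatment with matched DMSO loading; c-Myc, p21 and FUBP1 probed, GAPDH as loading control; at least three independent experiments.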

L3.6pl [11] = experiment: Inhibition of FUBP1/DNA FUSE region interaction in human […] cells assessed as increase in p21 protein level at 20 to 60 uM incubated for 24 hrs by Western blot analysis; assay type: cell-based; conditions: dose 20-60 µM; outline: as §2
L3.6pl [12] = experiment: Inhibition of polyamine transport system in human L3.6pl cells assessed as reduction in [3H] spermidine uptake preincubated for 24 hrs followed by [3H]-spermidine addition and measured after 15 mins by scintillation counter method; assay type: cell-based; conditions: time 24.25 hrs
Outline: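 L3.6pl cells pretreated 24 h with compound, then 3H-Spd added for 15 min; intracellular 3H-Spd measured; mean ± SD (n = 3).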

L3.6pl [13] = experiment: Inhibition of polyamine transport system in human L3.6pl cells assessed as reduction in [3H] spermidine uptake preincubated for 72 hrs in presence of DFMO followed by [3H]-spermidine addition and measured after 15 mins by scintillation counter method; assay type: cell-based; conditions: time 72.25 hrs
Outline: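 L3.6pl cells incubated 72 h with DFMO alone or DFMO plus compound, then 3H-Spd added for 15 min; intracellular 3H-Spd measured; mean ± SD (n = 3).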

L3.6pl [14] = experiment: Inhibition of FUBP1/DNA FUSE region interaction in human […] cells assessed as decrease in c-myc mRNA level at 20 to 60 uM incubated for 24 hrs by qRT-PCR analysis; assay type: cell-based; conditions: dose 20-60 µM
Outline: (§3)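 L3.6pl cells treated 24 h with compound or matched DMSO; p21 and c-Myc mRNA by qRT-PCR, normalized to β-actin; log mean ± SD (n = 2).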

L3.6pl [15] = experiment: Inhibition of FUBP1/DNA FUSE region interaction in human […] cells assessed as increase in p21 mRNA level at 20 to 60 uM incubated for 24 hrs by qRT-PCR analysis; assay type: cell-based; conditions: dose 20-60 µM; outline: as §3
L3.6pl [16] = experiment: Inhibition of FUBP1/DNA FUSE region interaction in human […] cells assessed as reduction in c-Myc FUSE DNA pull down at 60 uM incubated for 24 hrs by qRT-PCR analysis; assay type: cell-based
Outline: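 ChIP: L3.6pl cells ± compound (60 μM) 24 h; crosslinked FUBP1–DNA immunoprecipitated with FUBP1 antibody, crosslink reversed, FUSE sequence upstream of c-Myc promoter amplified by qPCR; mean fold change ± SEM (n = 2).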

[17] = biological target: T1, Far upstream element-binding protein 1 (Homo sapiens) (UniProt Q96AE4); experiment: Binding affinity to recombinant GST tagged FUBP1 KH3-KH4 domain (unknown origin) assessed as decrease in FUBP1-FUSE DNA bound complex using 5'-IRDye700 tagged TGTATATTCCCTCGGG oligonucleotide as substrate at 30 to 60 uM measured for 30 mins by Gel shift assay relative to control; conditions: dose 30-60 µM, DDE = dose-dependent effect
T1 sequence (whole entry): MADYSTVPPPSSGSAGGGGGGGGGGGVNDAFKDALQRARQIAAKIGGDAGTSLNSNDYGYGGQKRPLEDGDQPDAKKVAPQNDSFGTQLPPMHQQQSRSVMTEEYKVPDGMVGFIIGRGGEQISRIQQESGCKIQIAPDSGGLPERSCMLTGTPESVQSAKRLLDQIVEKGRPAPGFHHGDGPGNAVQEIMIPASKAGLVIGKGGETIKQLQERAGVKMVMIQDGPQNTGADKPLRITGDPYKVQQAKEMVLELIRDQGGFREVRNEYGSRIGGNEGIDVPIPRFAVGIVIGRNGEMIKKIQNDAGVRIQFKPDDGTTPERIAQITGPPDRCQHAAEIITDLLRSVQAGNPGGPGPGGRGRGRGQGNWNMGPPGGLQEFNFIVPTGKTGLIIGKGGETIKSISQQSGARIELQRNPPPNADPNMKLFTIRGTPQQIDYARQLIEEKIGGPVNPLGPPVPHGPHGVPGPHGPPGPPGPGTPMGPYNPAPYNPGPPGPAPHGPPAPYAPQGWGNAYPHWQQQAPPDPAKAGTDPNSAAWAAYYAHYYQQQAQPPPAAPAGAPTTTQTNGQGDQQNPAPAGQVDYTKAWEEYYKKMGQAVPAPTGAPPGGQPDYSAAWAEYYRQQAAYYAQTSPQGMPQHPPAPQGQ

L3.6pl [18] = experiment: Decrease in intracellular polyamine level in human L3.6pl cells assessed as total polyamine level at 60 uM incubated for 24 hrs by HPLC analysis; assay type: functional, cell-based; outline: as §1
L3.6pl [19] = experiment: Decrease in intracellular polyamine level in human L3.6pl cells assessed as spermine level at 60 uM incubated for 24 hrs by HPLC analysis; assay type: functional, cell-based; outline: as §1

Structure (SMILES) | MTC (CHO-K1 [1]) [µM] | MTC (L3.6pl [2]) [µM] | IC50 at 72 h [3] [µM] | inhibition (INH) (L3.6pl [4]) [%] | inhibition (INH) [5] [%] | EC50 (CHO-K1 [6]) [µM] | EC50 [9] [µM] | other results
COc1ccc(C(=O)Nc2ccc(N3CCN(c4ccccc4Cl)CC3)cc2C(=O)O)cc1 | 28 | 90 | 125 | 27 | 2 | 27 |  | 
NCCCC(N)(C(=O)O)C(F)F (centres undefined) |  |  |  |  |  |  |  | Activity (L3.6pl [7]): Active; Activity (L3.6pl [8]): Active
O=C(Nc1ccc(N2CCN(c3ccccn3)CC2)cc1C(=O)O)c1ccco1 | > 40 | 12 | > 50 | 41 | 31 | > 40 | > 40 | 
COc1ccc(-c2cc(C(F)(F)F)n3nc(-c4cccs4)cc3n2)cc1OC |  |  |  |  |  |  |  | inhibition (L3.6pl [10]): Active; inhibition (L3.6pl [11]): Active
CNCCCCNCCCCNCc1cc(CNCCCCNCCCCNC)cc(CNCCCCNCCCCNC)c1 |  |  |  |  |  |  |  | inhibition (L3.6pl [12]): Active; inhibition (L3.6pl [13]): Active
COc1ccc(C(=O)Nc2ccc(N3CCN(c4ccccc4OC)CC3)cc2C(=O)O)cc1 | > 40 | 6 | 13.3 | 25 | 8 | 26 | 9 | 
Cc1ccccc1CN1CCN(c2ccc(NC(=O)C(C)(C)C)cc2)CC1 | 2 | 10 | > 10 | 15 | 15 | 2 |  | 
COc1ccccc1C(=O)Nc1ccc(N2CCC(Oc3ccccc3)CC2)cc1C(=O)O | > 40 | 10 | 38.6 | 35 | 45 | 19 | 32 | 
COc1ccccc1C(=O)Nc1ccc(N2CCN(CCCc3ccccc3)CC2)cc1C(=O)O | > 40 | 10 | > 10 |  |  | > 40 | > 40 | 
COc1ccc(C(=O)Nc2ccc(N3CCN(c4cc(Cl)ccc4C)CC3)cc2C(=O)O)cc1 | 13 | 8 | 16.8 |  |  | 8 | > 40 | inhibition (L3.6pl [10]; DDE = dose-dependent effect): Dde; inhibition (L3.6pl [11]; DDE = dose-dependent effect): Dde; inhibition (L3.6pl [14]): Active; inhibition (L3.6pl [15]): Active; inhibition (L3.6pl [16]): Active; Activity [17]: Dde; Activity (L3.6pl [18]): Active; Activity (L3.6pl [7]): Active; Activity (L3.6pl [8]): Active; Activity (L3.6pl [19]): Active
COc1ccccc1C(=O)Nc1ccc(CN2CCN(c3ccccn3)CC2)cc1C(=O)O | > 40 | 10 | > 10 |  |  | > 40 | > 40 | 
COc1ccccc1C(=O)Nc1ccc(N2CCN(c3cc(Cl)ccc3C)CC2)cc1C(=O)O | 19 | 7 | 29.1 |  |  | 21 | 2 | 
